# Paper PMC6641930 (ACS Omega, 2017)
# Values joined by “and” are separate entries in the source; they are usually repeats but may differ in a detail not shown here. Equal entries are not always repeated.
# What was measured:
# native Aβ1-42 = native Aβ1-42 (Homo sapiens, UniProt P05067); test: Fluorescence emission of probe with freshly dissolved native Aβ1-42; assay type: binding; settings: 5 μM native Aβ1-42 + 1 μM probe; PBS buffer
# Method in brief: (§1)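 Probe (1.0 μM final, from DMSO stock) is read free in buffer or with 5 μM native protein (monomer basis). Buffers are HOAc/NaAc pH 3.0 or PBS pH 7.5. Aβ1-42 is recombinant with an extra N-terminal Met, freshly gel-filtered monomer in PBS pH 7.5. Spectra are recorded at 330 nm excitation, 350–600 nm emission, with identical instrument settings.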
# Aβ1-42 fibrils [1] = target: T1, Aβ1-42 fibrils (Homo sapiens, UniProt P05067); test: Fluorescence lifetime
# T1 sequence (P05067 672-713): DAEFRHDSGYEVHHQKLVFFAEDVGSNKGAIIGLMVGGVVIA
# Method in brief: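 Time-correlated single photon counting on 5 μM probe with 20 μM Aβ1-42 fibrils (monomer basis) in PBS pH 7.5 at 25 °C, not degassed. Excitation 337 nm; decay recorded at the bound-probe emission maximum. Instrument response is measured with fibril solution. Multi-exponential fits are judged by χ2 and residuals. Uncertainty is within 10%.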
# Aβ1-42 fibrils [2] = target: T1, Aβ1-42 fibrils; test: Fluorescence emission of probe bound to Aβ1-42 fibrils; assay type: binding; settings: PBS buffer pH 7.5
# Method in brief: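 Recombinant Aβ1-42 (extra N-terminal Met), solubilised in 6 M GuHCl and gel-filtered into PBS pH 7.5. […] Probe (1.0 μM, from DMSO stock) mixed with 5 μM fibrils or freshly dissolved monomer (monomer basis) in PBS pH 7.5. Emission spectra at 330 nm excitation, identical settings.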
# native TTR [3] = target: T2, native TTR (Homo sapiens, UniProt P02766); test: Saturation binding of native TTR to probe
# lysozyme fibrils [4] = target: T3, lysozyme fibrils (Gallus gallus, UniProt P00698); test: Titration of lysozyme fibrils on a fixed probe concentration; assay type: binding, chicken
# T3 sequence (P00698 19-147): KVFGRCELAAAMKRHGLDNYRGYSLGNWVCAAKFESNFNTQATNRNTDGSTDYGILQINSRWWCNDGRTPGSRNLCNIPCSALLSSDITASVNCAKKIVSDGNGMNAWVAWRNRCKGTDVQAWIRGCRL
# Method in brief: (§2)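 Fibrils (0–20 μM, monomer basis) are titrated onto fixed probe: 1 μM, or 0.5 μM for Aβ1-42 fibrils. Buffers are pH 3.0 for TTR, insulin and lysozyme, and PBS pH 7.5 for Aβ1-42 (10 μM, 37 °C, 24 h quiescent). Samples equilibrate 30 min at room temperature. Excitation 330 nm, emission 350–700 nm. Kd comes from a one-site nonlinear fit with fixed Bmax correcting for unbound probe. SD is from two independent binding series.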
# insulin fibrils [5] = target: T4, insulin fibrils (Bos taurus, UniProt P01317); test: Fluorescence emission of probe bound to insulin fibrils; assay type: binding, Bovine; settings: pH 3.0
# T4 sequence (P01317 25-54 limits assumed): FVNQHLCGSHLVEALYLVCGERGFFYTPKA
# T4 sequence (P01317 85-105 limits assumed): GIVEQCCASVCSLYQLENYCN
# Method in brief: (§3)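 Fibrils made from pH 3.0 (TTR: purified WT TTR in 50 mM NaAc/100 mM NaCl; bovine insulin or hen lysozyme: 200 μM in 25 mM HCl pH 1.6 at 65 °C, then dialysed into NaAc/NaCl pH 3.0). 1.0 μM probe from DMSO stock mixed with 5 μM fibrils (monomer basis) in HOAc/NaAc pH 3.0. Excitation 330 nm, emission 350–600 nm. Fold increase taken relative to free probe in buffer.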
# [6] = UV-vis absorption and fluorescence spectra in methanol; assay type: physicochemical
# Method in brief: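 Absorption is read in methanol in a 1 cm quartz cuvette at room temperature, at 20 μM and at four concentrations (50–5 μM, or 10–2 μM for one probe) for ε. Fluorescence of 20 μM probe in methanol uses 330 nm excitation, 350–600 nm emission and 1 nm resolution.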
# Aβ1-42 fibrils [7] = target: T1, Aβ1-42 fibrils; test: Titration of Aβ1-42 fibrils on a fixed probe concentration; assay type: binding
# Method in brief: as §2
# Fluorescence lifetime = assay type: physicochemical; settings: A: degassed methanol, [probe] = 5 μM
# Method in brief: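 TCSPC decays of 5 μM probe in argon-degassed methanol, excited at 337 nm and monitored at each emission maximum at room temperature. Instrument response is determined with a fibril solution. Decays are fitted to a sum of exponentials, with fit quality judged by χ2, residual distribution and residual autocorrelation. Average lifetime is calculated from amplitudes and lifetimes. Lifetime uncertainty is within 10%.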
# TTR fibrils [8] = target: T5, TTR fibrils (Homo sapiens, UniProt P02766); test: Titration of TTR fibrils on a fixed probe concentration; assay type: binding
# Method in brief: as §2
# native TTR [9] = target: T2, native TTR; test: Fluorescence emission of probe with native TTR; assay type: binding; settings: 5 μM native TTR + 1 μM probe
# Method in brief: as §1
# [10] = Emission maximum of free probe in buffer; assay type: physicochemical; settings: HOAc/NaOAc buffer pH 3.0 or PBS buffer pH 7.5
# Method in brief: as §1
# TTR fibrils [11] = target: T5, TTR fibrils; test: Fluorescence emission of probe bound to TTR fibrils; assay type: binding; settings: 5 μM fibrils + 1 μM probe; pH 3.0; excitation 330 nm
# Method in brief: as §3
# lysozyme fibrils [12] = target: T3, lysozyme fibrils; test: Fluorescence emission of probe bound to lysozyme fibrils; assay type: binding, chicken; settings: pH 3.0
# Method in brief: as §3
# insulin fibrils [13] = target: T4, insulin fibrils; test: Titration of insulin fibrils on a fixed probe concentration; assay type: binding, Bovine
# Method in brief: as §2
# [14] = B: bound to Aβ1-42 fibrils in PBS buffer
# [15] = B: bound to Aβ1-42 fibrils in PBS buffer, [probe] = 5 μM, [fibrils] = 20 μM
# [16] = 5 μM fibrils (monomer basis) + 1 μM probe, versus free probe
# [17] = 5 μM fibrils + 1 μM probe, excitation 330 nm
# Sequence of native Aβ1-42 (P05067 672-713): as the sequence (P05067 672-713) above
compound,measurement,setting,value
"Oc1ccc(/C=C/c2cc3ccc4cccc5ccc(c2)c3c45)cc1O [Compound 5, (E)-4-(2-(pyren-2-yl)vinyl)benzene-1,2-diol]",fluorescence / binding with freshly prepared native Aβ1-42,native Aβ1-42,"Neither 2, 4, or 5 fluoresced appreciably"
same,α1 (normalized pre-exponential factor),Aβ1-42 fibrils [1]; [14],0.11
same,α2 (normalized pre-exponential factor),Aβ1-42 fibrils [1]; [14],0.42
same,α3 (normalized pre-exponential factor),Aβ1-42 fibrils [1]; [14],0.47
same,τ2,Aβ1-42 fibrils [1]; [14],8.89 ns
same,τ3,Aβ1-42 fibrils [1]; [14],34.70 ns
same,τavg (average fluorescence lifetime),"Aβ1-42 fibrils [1]; B: bound to Aβ1-42 fibrils in PBS buffer pH 7.5, [probe] = 5 μM, [fibrils] = 20 μM",29.8 ns and 29.76 ns
same,λem1 (emission wavelength of decay),Aβ1-42 fibrils [1]; [15],430 nm
same,τ1,Aβ1-42 fibrils [1]; [15],0.83 ns
same,Int: fold increase in fluorescence intensity upon binding to Aβ1-42 fibrils,Aβ1-42 fibrils [2]; [16],11.1 fold
same,λem2: emission maxima of probe bound to Aβ1-42 fibrils,Aβ1-42 fibrils [2]; [17],~421 nm
same,Kd,native TTR [3],0.2 ± 0.01 µM
same,Kd,lysozyme fibrils [4],1.6 ± 0.3 µM
same,Int: fold increase in fluorescence intensity upon binding to insulin fibrils,insulin fibrils [5]; [16],23.2 fold
same,λem2: emission maxima of probe bound to insulin fibrils,insulin fibrils [5]; [17],420 nm and 445 nm and 475 nm
same,Stokes shift,[6],78 nm
same,λmax (abs),[6],337 nm
same,λmax (em),"[6]; excitation 330 nm, [probe] = 20 μM",415 nm
same,ε,[6]; four concentrations,47 668 L·M^–1 cm^–1
same,Kd,Aβ1-42 fibrils [7],1.3 ± 0.1 µM
same,α1 (normalized pre-exponential factor),Fluorescence lifetime,0.77
same,α2 (normalized pre-exponential factor),Fluorescence lifetime,0.23
same,λem1 (emission wavelength of decay),Fluorescence lifetime,425 nm
same,τ2,Fluorescence lifetime,29.30 ns
same,τavg (average fluorescence lifetime),Fluorescence lifetime,19.11 ns
same,Kd,TTR fibrils [8],6 ± 0.3 µM
same,emission peaks of probe bound to native TTR,native TTR [9]; excitation 330 nm,420 nm and 445 nm and 475 nm
same,fluorescence intensity increase upon binding to native TTR,native TTR [9]; versus probe in buffer,15.8 fold
same,λem1: emission maxima of probes in buffer,[10],420 nm
same,λem2: emission maxima of probe bound to TTR fibrils,TTR fibrils [11],420 nm and 445 nm and 475 nm
same,Int: fold increase in fluorescence intensity upon binding to lysozyme fibrils,lysozyme fibrils [12]; [16],8.9 fold
same,λem2: emission maxima of probe bound to lysozyme fibrils,lysozyme fibrils [12]; [17],420 nm
same,Kd,insulin fibrils [13],2.3 ± 0.4 µM
